Measurements reported in ChEMBL document CHEMBL3877271, “Antagonizing STAT3 activation with benzo[b]thiophene 1, 1-dioxide based small molecules” (Eur J Med Chem, 2017).
Active and inactive are the calls of the source. No cut-off for these calls is given here.

Test system: not listed separately
Assay: Antiproliferative activity against human MDA-MB-231 cells after 72 hrs by MTT assay
Type: functional, cell-based
Details: MDA-MB-231, 72 h
How it was run: (§1)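 Cells in RPMI-1640 with 10% FBS, penicillin/streptomycin, 37 °C, 5% CO₂; seeded 3000-5000 cells/well, left overnight (16 h), then medium replaced with fresh medium holding serial dilutions in triplicate for 72 h. MTT read-out; viability = absorbance of treated/solvent control × 100%. Stattic served as reference.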

Compound | IC50
O=S1(=O)C=Cc2cccc(Nc3ccc(Cl)c(Cl)c3)c21 | 1360 nM
O=S1(=O)C=Cc2cccc(Nc3ccc(OC(F)(F)F)cc3)c21 | 2100 nM
COc1cc(Nc2cccc3c2S(=O)(=O)C=C3)cc(OC)c1OC | 990 nM
Cc1cc(C)cc(Nc2cccc3c2S(=O)(=O)C=C3)c1 | 3120 nM
O=S1(=O)C=Cc2cccc(Nc3cc(C(F)(F)F)cc(C(F)(F)F)c3)c21 | 3120 nM
O=S1(=O)C=Cc2ccc(Nc3cccc(OC(F)(F)F)c3)cc21 | 2080 nM
O=S1(=O)C=Cc2ccc(Nc3ccc(C(F)(F)F)cc3)cc21 | 1300 nM
O=S1(=O)C=Cc2ccc(Nc3ccc(F)c(F)c3)cc21 | 3050 nM
COc1cc(Nc2ccc3c(c2)S(=O)(=O)C=C3)cc(OC)c1OC | 1430 nM
O=S1(=O)C=Cc2ccc(Nc3ccc(Cl)c(Cl)c3)cc21 | 890 nM
COc1ccccc1Nc1cccc2c1S(=O)(=O)C=C2 | 2400 nM
O=S1(=O)C=Cc2cccc(Nc3cccc(F)c3)c21 | 1910 nM
O=S1(=O)C=Cc2cccc(Nc3ccc(Cl)cc3)c21 | 1210 nM
COc1ccc(Nc2ccc3c(c2)S(=O)(=O)C=C3)cc1 | 1400 nM
Cc1ccc(Nc2cccc3c2S(=O)(=O)C=C3)cc1 | 1560 nM
COc1ccc(Nc2cccc3c2S(=O)(=O)C=C3)cc1 | 1040 nM
O=S1(=O)C=Cc2cccc(Nc3c(F)c(F)c(F)c(F)c3F)c21 | 4460 nM
O=S1(=O)C=Cc2ccc(Nc3ccc(Cl)cc3)cc21 | 6720 nM
O=S1(=O)C=Cc2cccc(Nc3ccc(C(F)(F)F)cc3)c21 | 1200 nM
O=S1(=O)C=Cc2cccc(Nc3ccc(F)c(F)c3)c21 | 1890 nM
N#Cc1cccc(Nc2ccc3c(c2)S(=O)(=O)C=C3)c1 | > 10000 nM
O=S1(=O)C=Cc2ccc(Nc3cccc(C(F)(F)F)c3)cc21 | 1310 nM
O=S1(=O)C=Cc2cccc(Nc3ccccc3C(F)(F)F)c21 | 3900 nM
O=[N+]([O-])c1ccc2c(c1)S(=O)(=O)C=C2 | 1680 nM

Test system: not listed separately
Assay: Antiproliferative activity against human A549 cells after 72 hrs by MTT assay
Type: functional, cell-based
Details: A549, 72 h
How it was run: as §1

Compound | IC50
O=S1(=O)C=Cc2cccc(Nc3ccc(Cl)c(Cl)c3)c21 | 660 nM
O=S1(=O)C=Cc2cccc(Nc3ccc(OC(F)(F)F)cc3)c21 | 1570 nM
COc1cc(Nc2cccc3c2S(=O)(=O)C=C3)cc(OC)c1OC | 950 nM
Cc1cc(C)cc(Nc2cccc3c2S(=O)(=O)C=C3)c1 | 4800 nM
O=S1(=O)C=Cc2cccc(Nc3cc(C(F)(F)F)cc(C(F)(F)F)c3)c21 | 3840 nM
O=S1(=O)C=Cc2ccc(Nc3cccc(OC(F)(F)F)c3)cc21 | 1370 nM
O=S1(=O)C=Cc2ccc(Nc3ccc(C(F)(F)F)cc3)cc21 | 1140 nM
O=S1(=O)C=Cc2ccc(Nc3ccc(F)c(F)c3)cc21 | 1550 nM
COc1cc(Nc2ccc3c(c2)S(=O)(=O)C=C3)cc(OC)c1OC | 1880 nM
O=S1(=O)C=Cc2ccc(Nc3ccc(Cl)c(Cl)c3)cc21 | 3320 nM
COc1ccccc1Nc1cccc2c1S(=O)(=O)C=C2 | 2590 nM
O=S1(=O)C=Cc2cccc(Nc3cccc(F)c3)c21 | 2550 nM
O=S1(=O)C=Cc2cccc(Nc3ccc(Cl)cc3)c21 | 1040 nM
COc1ccc(Nc2ccc3c(c2)S(=O)(=O)C=C3)cc1 | 1220 nM
Cc1ccc(Nc2cccc3c2S(=O)(=O)C=C3)cc1 | 2680 nM
COc1ccc(Nc2cccc3c2S(=O)(=O)C=C3)cc1 | 2590 nM
O=S1(=O)C=Cc2cccc(Nc3c(F)c(F)c(F)c(F)c3F)c21 | 3480 nM
O=S1(=O)C=Cc2ccc(Nc3ccc(Cl)cc3)cc21 | 2300 nM
O=S1(=O)C=Cc2cccc(Nc3ccc(C(F)(F)F)cc3)c21 | 2440 nM
O=S1(=O)C=Cc2cccc(Nc3ccc(F)c(F)c3)c21 | 2500 nM
N#Cc1cccc(Nc2ccc3c(c2)S(=O)(=O)C=C3)c1 | > 10000 nM
O=S1(=O)C=Cc2ccc(Nc3cccc(C(F)(F)F)c3)cc21 | 1440 nM
O=S1(=O)C=Cc2cccc(Nc3ccccc3C(F)(F)F)c21 | 4120 nM
O=[N+]([O-])c1ccc2c(c1)S(=O)(=O)C=C2 | 4400 nM

Test system: not listed separately
Assay: Antiproliferative activity against human MCF7 cells after 72 hrs by MTT assay
Type: functional, cell-based
Details: MCF7, 72 h
How it was run: as §1

Compound | IC50
O=S1(=O)C=Cc2cccc(Nc3ccc(Cl)c(Cl)c3)c21 | 570 nM
O=S1(=O)C=Cc2cccc(Nc3ccc(OC(F)(F)F)cc3)c21 | 2690 nM
COc1cc(Nc2cccc3c2S(=O)(=O)C=C3)cc(OC)c1OC | 930 nM
Cc1cc(C)cc(Nc2cccc3c2S(=O)(=O)C=C3)c1 | 8800 nM
O=S1(=O)C=Cc2cccc(Nc3cc(C(F)(F)F)cc(C(F)(F)F)c3)c21 | 5110 nM
O=S1(=O)C=Cc2ccc(Nc3cccc(OC(F)(F)F)c3)cc21 | 2020 nM
O=S1(=O)C=Cc2ccc(Nc3ccc(C(F)(F)F)cc3)cc21 | 1270 nM
O=S1(=O)C=Cc2ccc(Nc3ccc(F)c(F)c3)cc21 | 2610 nM
COc1cc(Nc2ccc3c(c2)S(=O)(=O)C=C3)cc(OC)c1OC | 2230 nM
O=S1(=O)C=Cc2ccc(Nc3ccc(Cl)c(Cl)c3)cc21 | 2230 nM
COc1ccccc1Nc1cccc2c1S(=O)(=O)C=C2 | 5100 nM
O=S1(=O)C=Cc2cccc(Nc3cccc(F)c3)c21 | 1120 nM
O=S1(=O)C=Cc2cccc(Nc3ccc(Cl)cc3)c21 | 680 nM
COc1ccc(Nc2ccc3c(c2)S(=O)(=O)C=C3)cc1 | 1210 nM
Cc1ccc(Nc2cccc3c2S(=O)(=O)C=C3)cc1 | 1890 nM
COc1ccc(Nc2cccc3c2S(=O)(=O)C=C3)cc1 | 940 nM
O=S1(=O)C=Cc2cccc(Nc3c(F)c(F)c(F)c(F)c3F)c21 | 2300 nM
O=S1(=O)C=Cc2ccc(Nc3ccc(Cl)cc3)cc21 | 2670 nM
O=S1(=O)C=Cc2cccc(Nc3ccc(C(F)(F)F)cc3)c21 | 1820 nM
O=S1(=O)C=Cc2cccc(Nc3ccc(F)c(F)c3)c21 | 950 nM
N#Cc1cccc(Nc2ccc3c(c2)S(=O)(=O)C=C3)c1 | > 10000 nM
O=S1(=O)C=Cc2ccc(Nc3cccc(C(F)(F)F)c3)cc21 | 2500 nM
O=S1(=O)C=Cc2cccc(Nc3ccccc3C(F)(F)F)c21 | 8100 nM
O=[N+]([O-])c1ccc2c(c1)S(=O)(=O)C=C2 | 2360 nM

Test system: not listed separately
Assay: Antiproliferative activity against human HCT116 cells after 72 hrs by MTT assay
Type: functional, cell-based
Details: HCT-116, 72 h
How it was run: as §1

Compound | IC50
O=S1(=O)C=Cc2cccc(Nc3ccc(Cl)c(Cl)c3)c21 | 680 nM
O=S1(=O)C=Cc2cccc(Nc3ccc(OC(F)(F)F)cc3)c21 | 2380 nM
COc1cc(Nc2cccc3c2S(=O)(=O)C=C3)cc(OC)c1OC | 1150 nM
Cc1cc(C)cc(Nc2cccc3c2S(=O)(=O)C=C3)c1 | > 10000 nM
O=S1(=O)C=Cc2cccc(Nc3cc(C(F)(F)F)cc(C(F)(F)F)c3)c21 | 3600 nM
O=S1(=O)C=Cc2ccc(Nc3cccc(OC(F)(F)F)c3)cc21 | 1980 nM
O=S1(=O)C=Cc2ccc(Nc3ccc(C(F)(F)F)cc3)cc21 | 1340 nM
O=S1(=O)C=Cc2ccc(Nc3ccc(F)c(F)c3)cc21 | 3020 nM
COc1cc(Nc2ccc3c(c2)S(=O)(=O)C=C3)cc(OC)c1OC | 1420 nM
O=S1(=O)C=Cc2ccc(Nc3ccc(Cl)c(Cl)c3)cc21 | 2470 nM
COc1ccccc1Nc1cccc2c1S(=O)(=O)C=C2 | 5000 nM
O=S1(=O)C=Cc2cccc(Nc3cccc(F)c3)c21 | 1220 nM
O=S1(=O)C=Cc2cccc(Nc3ccc(Cl)cc3)c21 | 260 nM
COc1ccc(Nc2ccc3c(c2)S(=O)(=O)C=C3)cc1 | 1170 nM
Cc1ccc(Nc2cccc3c2S(=O)(=O)C=C3)cc1 | 4000 nM
COc1ccc(Nc2cccc3c2S(=O)(=O)C=C3)cc1 | 1990 nM
O=S1(=O)C=Cc2cccc(Nc3c(F)c(F)c(F)c(F)c3F)c21 | 3370 nM
O=S1(=O)C=Cc2ccc(Nc3ccc(Cl)cc3)cc21 | 4440 nM
O=S1(=O)C=Cc2cccc(Nc3ccc(C(F)(F)F)cc3)c21 | 1440 nM
O=S1(=O)C=Cc2cccc(Nc3ccc(F)c(F)c3)c21 | 680 nM
N#Cc1cccc(Nc2ccc3c(c2)S(=O)(=O)C=C3)c1 | > 10000 nM
O=S1(=O)C=Cc2ccc(Nc3cccc(C(F)(F)F)c3)cc21 | 1370 nM
O=S1(=O)C=Cc2cccc(Nc3ccccc3C(F)(F)F)c21 | 5950 nM
O=[N+]([O-])c1ccc2c(c1)S(=O)(=O)C=C2 | 1080 nM

Test system: MDA-MB-231
Assay: Potency index, ratio of stattic IC50 to compound IC50 for human MDA-MB-231 cells
Type: functional
Details: not given

Compound | Ratio IC50
O=S1(=O)C=Cc2cccc(Nc3ccc(Cl)cc3)c21 | 1.4 - 7.2

Test system: A549
Assay: Potency index, ratio of stattic IC50 to compound IC50 for human A549 cells
Type: functional
Details: not given

Compound | Ratio IC50
O=S1(=O)C=Cc2cccc(Nc3ccc(Cl)cc3)c21 | 1.4 - 7.2

Test system: MCF7
Assay: Potency index, ratio of stattic IC50 to compound IC50 for human MCF7 cells
Type: functional
Details: not given

Compound | Ratio IC50
O=S1(=O)C=Cc2cccc(Nc3ccc(Cl)cc3)c21 | 1.4 - 7.2

Test system: HCT-116
Assay: Potency index, ratio of stattic IC50 to compound IC50 for human HCT116 cells
Type: functional
Details: not given

Compound | Ratio IC50
O=S1(=O)C=Cc2cccc(Nc3ccc(Cl)cc3)c21 | 1.4 - 7.2

Target: Signal transducer and activator of transcription 3 (Homo sapiens) (UniProt P40763)
Sequence (P40763 whole entry): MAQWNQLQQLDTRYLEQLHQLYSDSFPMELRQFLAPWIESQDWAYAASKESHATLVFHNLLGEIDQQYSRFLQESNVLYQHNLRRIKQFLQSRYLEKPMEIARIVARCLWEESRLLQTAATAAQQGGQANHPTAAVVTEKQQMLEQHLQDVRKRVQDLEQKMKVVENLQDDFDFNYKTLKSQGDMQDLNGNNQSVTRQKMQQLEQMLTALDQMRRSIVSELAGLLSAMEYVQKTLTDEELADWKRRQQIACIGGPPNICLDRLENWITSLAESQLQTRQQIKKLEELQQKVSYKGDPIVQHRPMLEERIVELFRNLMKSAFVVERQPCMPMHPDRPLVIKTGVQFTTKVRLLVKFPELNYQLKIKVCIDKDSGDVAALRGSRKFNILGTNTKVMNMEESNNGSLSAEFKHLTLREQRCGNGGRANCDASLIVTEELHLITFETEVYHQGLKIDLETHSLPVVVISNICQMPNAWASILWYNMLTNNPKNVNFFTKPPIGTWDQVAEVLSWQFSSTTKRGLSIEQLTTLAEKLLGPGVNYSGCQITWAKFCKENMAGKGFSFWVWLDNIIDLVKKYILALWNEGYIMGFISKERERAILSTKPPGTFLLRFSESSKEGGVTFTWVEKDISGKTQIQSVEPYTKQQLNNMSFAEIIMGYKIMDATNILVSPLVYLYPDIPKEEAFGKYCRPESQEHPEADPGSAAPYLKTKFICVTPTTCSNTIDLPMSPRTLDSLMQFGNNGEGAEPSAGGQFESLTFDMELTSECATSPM
Assay: Inhibition of STAT3 dimer DNA binding activity in human MDA-MB-231 nuclear extract at 5 uM preincubated for 24 hrs followed by addition of [32P]hSIE by electrophoretic mobility shift assay
Details: not given
How it was run: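 Cells treated 24 h in fresh growth medium. Nuclear extracts of equal total protein incubated with ³²P-labelled hSIE oligonucleotide probe and resolved by EMSA; Stattic 5 µM as comparator.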

Compound | inhibition
O=[N+]([O-])c1ccc2c(c1)S(=O)(=O)C=C2 | Active

Test system: not listed separately
Assay: Antitumor activity against mouse 4T1 cells implanted in ICR mouse assessed as tumor growth inhibition at 1 mg/kg, ip administered once in 4 days for 11 days measured on day 12 relative to control
Type: functional
Details: 4T1, ip, read-out: TGI
How it was run: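 Male ICR mice, 5 weeks old, inoculated with 2 × 10⁶ 4T1 cells at the right armpit. At 24 h, randomised into groups of 6 and dosed i.p.; vehicle PBS/DMSO (8:2) daily for 11 days. Killed day 12; tumours weighed; TI% = (1 − mean treated/mean control weight) × 100. Tumour p-STAT3 and STAT3 assessed by western blot.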

Compound | inhibition in vivo at 1 mg/kg
COc1cccc2c1C(=O)c1c(O)c3c(c(O)c1C2=O)C[C@@](O)(C(=O)CO)C[C@@H]3O[C@H]1C[C@H](N)[C@H](O)[C@H](C)O1 [DOXORUBICIN] | 67%

Test system: Mus musculus
Assay: Toxicity in ICR mouse implanted with mouse 4T1 cells assessed as body weight loss at 1 mg/kg, ip administered once in 4 days for 11 days measured daily during compound dosing
Type: organism-based
Details: in vivo
How it was run: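 4T1-bearing male ICR mice (5 weeks, 6/group), dosed i.p. with PBS/DMSO (8:2) vehicle control. Body weight recorded daily. BI% = (1 − mean treated/mean control body weight) × 100.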

Compound | Activity
COc1cccc2c1C(=O)c1c(O)c3c(c(O)c1C2=O)C[C@@](O)(C(=O)CO)C[C@@H]3O[C@H]1C[C@H](N)[C@H](O)[C@H](C)O1 [DOXORUBICIN] | Toxic
